Assay: Micro-SPECT/CT imaging
Format: in vivo
Conditions: normal female ICR mice; 37 MBq i.v.; SPECT image at 30 min post injection
How it was run: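 Female ICR mice, obtained at 7 weeks old from a specific pathogen-free colony, were held three weeks for quarantine and adaptation. Housing was 23 ± 2 °C, 50 ± 5% humidity, 12 h light/dark, with diet and water ad libitum. Under 2% isoflurane, lying prone, mice were imaged on a small-animal SPECT/CT with a single-pinhole high-sensitivity mouse collimator.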

Substance | Blood clearance (SPECT image, words) | Excretion / clearance from the body (SPECT image, words)
Gly-Gly- Gly-Gly-Gly [^99mTc-tricarbonyl-Gly(5)] | fast blood clearance | 
Gly-Gly-Gly [^99mTc-tricarbonyl-Gly(3)] | fast blood clearances | good clearance property in vivo

Reference: article PMC3834432 (Toxicological Research, 2012)
